{
  "source": "ChEMBL document CHEMBL2406928",
  "about": "“Discovery of novel insulin-like growth factor-1 receptor inhibitors with unique time-dependent binding kinetics” (ACS Med Chem Lett, 2013)",
  "key": {"[1]": {"test": "Plasma concentration in CD1 mouse at 5 mg/kg, po measured at 8 hrs", "format": "ADME, organism-based", "set-up": "dose 5 mg/kg, route oral"}, "[2]": {"test": "Cmax in CD1 mouse at 5 mg/kg, po", "format": "ADME, organism-based", "set-up": "dose 5 mg/kg, route oral", "settings": "in vivo"}, "[3]": {"test": "Oral bioavailability in CD1 mouse at 5 mg/kg", "format": "ADME, organism-based", "settings": "plasma"}, "[4]": {"test": "Clearance in CD1 mouse at 0.5 mg/kg, iv", "format": "ADME, organism-based", "set-up": "dose 0.5 mg/kg, route intravenous", "settings": "in vivo"}, "[5]": {"test": "Plasma concentration in CD1 mouse at 5 mg/kg, po measured at 24 hrs", "format": "ADME, organism-based", "set-up": "dose 5 mg/kg, route oral"}, "[6]": {"test": "Tmax in CD1 mouse at 5 mg/kg, po", "format": "ADME, organism-based", "set-up": "dose 5 mg/kg, route oral", "settings": "in vivo"}, "[7]": {"test": "Volume of distribution at steady state in CD1 mouse at 0.5 mg/kg, iv", "format": "ADME, organism-based", "set-up": "dose 0.5 mg/kg, route intravenous", "settings": "in vivo, read-out: Vdss"}, "[8]": {"test": "Antitumor activity against human GEO cells xenografted in nu/nu CD1 mouse assessed as tumor growth inhibition at 5 mg/kg, po qd administered for 14 days measured twice per week relative to vehicle-treated control", "format": "functional", "settings": "336 h, read-out: TGI", "outline": "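GEO human colon cancer xenografts in mice; oral dosing at 5 mg/kg once daily, days 1–14. Tumor volumes expressed as mean percentage of initial volume ± SE; TGI calculated relative to vehicle-treated group.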"}, "[9]": {"test": "(§1) Antitumor activity against human GEO cells xenografted in nu/nu CD1 mouse assessed as tumor growth inhibition administered as intermittent dosing regimen relative to vehicle-treated control", "format": "functional"}, "[10]": {"test": "Plasma concentration in CD1 mouse at 2.5 mg/kg, po measured at 8 hrs", "format": "ADME, organism-based", "set-up": "dose 2.5 mg/kg, route oral"}, "[11]": {"test": "Antitumor activity against human GEO cells xenografted in nu/nu CD1 mouse assessed as tumor growth inhibition at 2 mg/kg, po q7d administered for 14 days measured twice per week relative to vehicle-treated control", "settings": "336 h, read-out: TGI"}, "[12]": {"test": "Tmax in CD1 mouse at 2.5 mg/kg, po", "format": "ADME, organism-based", "set-up": "dose 2.5 mg/kg, route oral", "settings": "in vivo"}, "[13]": {"test": "Cmax in CD1 mouse at 2.5 mg/kg, po", "format": "ADME, organism-based", "set-up": "dose 2.5 mg/kg, route oral", "settings": "in vivo"}, "[14]": {"test": "Clearance in CD1 mouse at 5 mg/kg, iv", "format": "ADME, organism-based", "set-up": "dose 5 mg/kg, route intravenous", "settings": "in vivo"}, "[15]": {"test": "Plasma concentration in CD1 mouse at 2.5 mg/kg, po measured at 24 hrs", "format": "ADME, organism-based", "set-up": "dose 2.5 mg/kg, route oral"}, "[16]": {"test": "Volume of distribution at steady state in CD1 mouse at 5 mg/kg, iv", "format": "ADME, organism-based", "set-up": "dose 5 mg/kg, route intravenous", "settings": "in vivo, read-out: Vdss"}, "Mus musculus [17]": {"tested_on": "Mus musculus", "test": "In vivo inhibition of IGF-1R phosphorylation in human GEO cells xenografted in nu/nu CD1 mouse at 2 mg/kg, po measured up to 48 hrs relative to control", "format": "functional", "outline": "(§2)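 Single oral dose of 2 mg/kg to mice bearing GEO colon cancer xenografts (IGF-1R/IGF-II autocrine loop). Phosphorylation of IGF-1R and of IR in tumors followed over time up to 48 h after dosing, expressed as inhibition versus control.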"}, "[18]": {"test": "Aqueous solubility of the compound", "format": "physicochemical", "settings": "buffer"}, "[19]": {"test": "Oral bioavailability in CD1 mouse at 2.5 mg/kg", "format": "ADME, organism-based", "settings": "plasma"}, "Mus musculus [20]": {"tested_on": "Mus musculus", "test": "In vivo inhibition of IR phosphorylation in human GEO cells xenografted in nu/nu CD1 mouse at 2 mg/kg, po measured up to 48 hrs relative to control", "format": "functional", "outline": "as §2"}, "GEO": {"tested_on": "GEO", "test": "as §1", "format": "functional"}, "[21]": {"target": "Insulin-like growth factor 1 receptor (Homo sapiens) (UniProt P08069)", "sequence (P08069 31-736 limits assumed)": "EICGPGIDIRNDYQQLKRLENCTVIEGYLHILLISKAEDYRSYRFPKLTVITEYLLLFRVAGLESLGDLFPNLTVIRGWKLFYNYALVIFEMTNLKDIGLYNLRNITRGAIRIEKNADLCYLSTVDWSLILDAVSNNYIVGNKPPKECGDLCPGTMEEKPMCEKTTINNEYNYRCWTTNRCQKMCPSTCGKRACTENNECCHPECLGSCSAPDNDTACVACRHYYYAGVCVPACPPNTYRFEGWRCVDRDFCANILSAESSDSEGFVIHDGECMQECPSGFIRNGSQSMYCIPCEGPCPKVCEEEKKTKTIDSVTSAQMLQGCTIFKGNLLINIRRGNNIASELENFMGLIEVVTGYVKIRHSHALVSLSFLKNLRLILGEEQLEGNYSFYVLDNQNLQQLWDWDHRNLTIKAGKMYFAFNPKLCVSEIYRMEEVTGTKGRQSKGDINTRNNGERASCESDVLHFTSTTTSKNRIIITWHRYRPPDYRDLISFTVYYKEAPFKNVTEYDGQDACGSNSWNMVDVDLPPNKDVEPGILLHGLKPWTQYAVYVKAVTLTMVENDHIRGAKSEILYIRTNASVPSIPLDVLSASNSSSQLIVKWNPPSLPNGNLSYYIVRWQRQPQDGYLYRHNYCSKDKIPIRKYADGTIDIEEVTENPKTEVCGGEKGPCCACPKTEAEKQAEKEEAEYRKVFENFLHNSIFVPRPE", "sequence (P08069 741-1367 limits assumed)": "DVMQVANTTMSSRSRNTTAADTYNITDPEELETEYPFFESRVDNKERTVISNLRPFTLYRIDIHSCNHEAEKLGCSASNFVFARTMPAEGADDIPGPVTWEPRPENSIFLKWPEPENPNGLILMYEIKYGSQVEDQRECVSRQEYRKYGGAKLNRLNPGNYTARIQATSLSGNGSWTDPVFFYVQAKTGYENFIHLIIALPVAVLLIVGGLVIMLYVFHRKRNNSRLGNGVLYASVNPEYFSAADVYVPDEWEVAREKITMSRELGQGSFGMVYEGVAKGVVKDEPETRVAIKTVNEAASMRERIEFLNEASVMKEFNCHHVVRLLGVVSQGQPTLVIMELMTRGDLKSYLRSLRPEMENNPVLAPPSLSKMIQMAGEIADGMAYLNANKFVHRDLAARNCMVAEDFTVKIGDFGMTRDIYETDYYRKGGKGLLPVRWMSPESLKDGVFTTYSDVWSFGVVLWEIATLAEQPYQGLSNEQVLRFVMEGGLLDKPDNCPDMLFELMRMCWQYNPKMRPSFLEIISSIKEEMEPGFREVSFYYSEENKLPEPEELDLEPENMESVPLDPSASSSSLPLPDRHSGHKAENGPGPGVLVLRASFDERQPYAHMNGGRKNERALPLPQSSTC"}},
  "note": "The source made the active and inactive calls. The rule behind the calls is not given here.",
  "data": [
    {"smiles": "COc1cc(-c2ccccc2)nc2cc(-c3nc([C@H]4C[C@@](C)(O)C4)n4ccnc(N)c34)ccc12", "values": [
      {"measurement": "concentration at 8 h", "setting": "[1]", "value": 280, "unit": "nM"},
      {"measurement": "Cmax", "setting": "[2]", "value": 3200, "unit": "nM"},
      {"measurement": "bioavailability", "setting": "[3]", "value": 74, "unit": "%"},
      {"measurement": "clearance", "setting": "[4]", "value": 17, "unit": "mL/min/kg"},
      {"measurement": "concentration at 24 h", "setting": "[5]", "value": "< 30", "unit": "nM"},
      {"measurement": "Tmax", "setting": "[6]", "value": 30, "unit": "min"},
      {"measurement": "Vd", "setting": "[7]", "value": 2.4, "unit": "L/kg"},
      {"measurement": "inhibition in vivo at 5 mg/kg", "setting": "[8]", "value": 64, "unit": "%"},
      {"measurement": "TGI", "setting": "[9]", "value": "<50", "unit": "%"}
    ]},
    {"smiles": "CCOc1cc(-c2ccccc2)nc2cc(-c3nc([C@H]4C[C@@](C)(O)C4)n4ccnc(N)c34)ccc12", "values": [
      {"measurement": "concentration at 8 h", "setting": "[10]", "value": 320, "unit": "nM"},
      {"measurement": "inhibition in vivo at 2 mg/kg", "setting": "[11]", "value": 66, "unit": "%"},
      {"measurement": "Tmax", "setting": "[12]", "value": 30, "unit": "min"},
      {"measurement": "Cmax", "setting": "[13]", "value": 2200, "unit": "nM"},
      {"measurement": "clearance", "setting": "[14]", "value": 5, "unit": "mL/min/kg"},
      {"measurement": "concentration at 24 h", "setting": "[15]", "value": "< 30", "unit": "nM"},
      {"measurement": "Vd", "setting": "[16]", "value": 1.5, "unit": "L/kg"},
      {"measurement": "inhibition in vivo at 2 mg/kg", "setting": "Mus musculus [17]", "value": 80, "unit": "%"},
      {"measurement": "solubility", "setting": "[18]", "value": "soluble"},
      {"measurement": "bioavailability", "setting": "[19]", "value": 63, "unit": "%"},
      {"measurement": "inhibition in vivo at 2 mg/kg", "setting": "Mus musculus [20]", "value": 80, "unit": "%"},
      {"measurement": "TGI", "setting": "GEO", "value": "Active"}
    ]},
    {"smiles": "C[C@]1(O)C[C@@H](c2nc(-c3ccc4ccc(-c5ccccc5)nc4c3)c3c(N)nccn32)C1", "values": [
      {"measurement": "T1/2", "setting": "[21]", "value": 12, "unit": "min"}
    ]}
  ]
}
